# Laboratory results from ChEMBL document CHEMBL1122239, “Synthesis and biological properties of new hexapeptide substrates for vitamin K dependent carboxylase. Evidence for X-Pro cis/trans amide bond interconversions in prothrombin precursor fragment 18-23” (J Med Chem, 1983).
# T1: Vitamin K-dependent gamma-carboxylase (Rattus norvegicus) (UniProt O88496)
# T1 sequence (whole entry): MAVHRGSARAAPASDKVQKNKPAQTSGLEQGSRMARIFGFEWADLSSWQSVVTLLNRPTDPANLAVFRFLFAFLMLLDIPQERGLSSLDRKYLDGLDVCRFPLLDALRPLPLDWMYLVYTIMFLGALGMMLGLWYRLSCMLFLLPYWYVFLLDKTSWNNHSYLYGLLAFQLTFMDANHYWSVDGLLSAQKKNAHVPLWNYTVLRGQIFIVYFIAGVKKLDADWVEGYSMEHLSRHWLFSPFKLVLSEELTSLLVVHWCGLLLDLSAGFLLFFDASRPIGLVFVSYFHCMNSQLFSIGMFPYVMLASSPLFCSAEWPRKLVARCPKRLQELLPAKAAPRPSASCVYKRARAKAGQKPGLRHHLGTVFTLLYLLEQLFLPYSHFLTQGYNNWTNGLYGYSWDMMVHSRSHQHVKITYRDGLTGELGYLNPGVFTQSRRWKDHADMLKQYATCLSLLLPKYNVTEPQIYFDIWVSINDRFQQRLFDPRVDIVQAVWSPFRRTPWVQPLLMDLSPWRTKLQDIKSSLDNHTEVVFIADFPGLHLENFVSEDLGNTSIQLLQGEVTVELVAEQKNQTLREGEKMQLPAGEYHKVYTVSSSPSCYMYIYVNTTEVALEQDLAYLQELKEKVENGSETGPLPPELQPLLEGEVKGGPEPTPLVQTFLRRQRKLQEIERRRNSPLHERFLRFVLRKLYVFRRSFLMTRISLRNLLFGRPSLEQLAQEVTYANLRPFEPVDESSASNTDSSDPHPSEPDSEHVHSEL
# Columns and labels:
# Assay type in all cases: functional
# [1] = Carboxylation of 0.25 mM Phe-Leu-Glu-Glu-Leu at a concentration of 1 mM
# Summary of the method: (§1)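 Inhibition format: the hexapeptide was added at 1, 4.25 or 5.5 mM to a carboxylase reaction containing 0.25 mM H-Phe-Leu-Glu-Glu-Leu-OH as the reference substrate. Carboxylation of the pentapeptide was reported as a percentage. The detailed assay procedure is given only by reference to earlier work.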
# [2] = Carboxylation of 0.25 mM Phe-Leu-Glu-Glu-Leu at a concentration of 4.25 mM; summary of the method: as §1
# [3] = molecular target: T1, Vitamin K-dependent gamma-carboxylase (Rattus norvegicus); test: Compound was evaluated as substrates for vitamin K dependent carboxylase and percent CO2 incorporation was determined at 0.25 mM concentrations
# Summary of the method: (§2)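 Vitamin K dependent carboxylase, which needs O2, reduced vitamin K and CO2, was given each hexapeptide directly as substrate at 0.25, 1, 4.25 or 5.5 mM. Carboxylation of Glu to Gla was reported as percent CO2 incorporation. The full assay procedure is given only by reference to earlier work.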
# [4] = molecular target: T1, Vitamin K-dependent gamma-carboxylase (Rattus norvegicus); test: Compound was evaluated as substrates for vitamin K dependent carboxylase and percent CO2 incorporation was determined at 4.25 mM concentrations; summary of the method: as §2
# [5] = molecular target: T1, Vitamin K-dependent gamma-carboxylase (Rattus norvegicus); test: Compound was evaluated as substrates for vitamin K dependent carboxylase and percent CO2 incorporation was determined at 1 mM concentrations; summary of the method: as §2
# [6] = molecular target: T1, Vitamin K-dependent gamma-carboxylase (Rattus norvegicus); test: Compound was evaluated as substrates for vitamin K dependent carboxylase and percent CO2 incorporation was determined at 5.5 mM concentrations; summary of the method: as §2
# [7] = Carboxylation of 0.25 mM Phe-Leu-Glu-Glu-Leu at a concentration of 5.5 mM; summary of the method: as §1
# [8] = substrate: CC(C)C[C@H]1NC(=O)[C@H](N)CSSC[C@@H](C(=O)O)NC(=O)[C@@H]2CCCN2C(=O)[C@@H](CCC(=O)O)NC(=O)[C@H](CCC(=O)O)NC1=O; test: (§3) Compound was evaluated as substrates for vitamin K dependent carboxylase and percent CO2 incorporation was determined; summary of the method: as §2
# [9] = substrate: COC(=O)[C@@H]1CSSC[C@@H](NC(C)=O)C(=O)N[C@H](CC(C)C)C(=O)N[C@@H](CCC(=O)O)C(=O)N[C@H](CCC(=O)O)C(=O)N2CCC[C@H]2C(=O)N1; test: as §3; summary of the method: as §2
# [10] = substrate: CC(C)C[C@H](NC(=O)[C@H](CC(N)=O)NC(=O)[C@H]1CSSC[C@H](NC(=O)[C@H](CCC(=O)O)NC(=O)[C@H](CCCN=C(N)N)NC(=O)[C@H](CCC(=O)O)NC(=O)[C@H](CC(C)C)NC(=O)[C@@H](N)CC(N)=O)C(=O)N[C@@H](CC(C)C)C(=O)N[C@H](CCC(=O)O)C(=O)N[C@@H](CCC(=O)O)C(=O)N2CCC[C@@H]2C(=O)N1)C(=O)N[C@@H](CCC(=O)O)C(=O)N[C@@H](CCCN=C(N)N)C(=O)N[C@@H](CCC(=O)O)C(=O)N[C@@H](CS)C(=O)O; test: (§4) Compound was evaluated as substrates for vitamin K dependent carboxylase; summary of the method: as §2
# [11] = substrate: CC(C)C[C@H](NC(=O)[C@@H](N)CC(N)=O)C(=O)N[C@@H](CCC(=O)O)C(=O)N[C@@H](CCCN=C(N)N)C(=O)N[C@@H](CCC(=O)O)C(=O)N[C@@H](CS)C(=O)O; test: as §4; summary of the method: as §2
# [12] = substrate: CC(C)C[C@H](NC(=O)[C@H](CCC(=O)O)NC(=O)[C@H](CCC(=O)O)NC(=O)[C@H](CC(C)C)NC(=O)[C@@H](N)Cc1ccccc1)C(=O)O; test: as §4; summary of the method: as §2
Molecule,Incorporation [3],Incorporation [4],Incorporation [5],Incorporation [6],Incorporation [1],Incorporation [2],Incorporation [7],Km [8],Km [9],Km [10],Km [11],Km [12]
CC(C)C[C@H](NC(=O)[C@H](C)N)C(=O)N[C@@H](CCC(=O)O)C(=O)N[C@@H](CCC(=O)O)C(=O)N1CCC[C@@H]1C(=O)N[C@@H](C)C(=O)O,14%,24%,16%,,99%,134%,,,,,,
"Vitamin K-dependent gamma-carboxylase (Rattus norvegicus), O88496 (protein) MAVHRGSARAAPASDKVQKNKPAQTSGLEQGSRMARIFGFEWADLSSWQSVVTLLNRPTDPANLAVFRFLFAFLMLLDIPQERGLSSLDRKYLDGLDVCRFPLLDALRPLPLDWMYLVYTIMFLGALGMMLGLWYRLSCMLFLLPYWYVFLLDKTSWNNHSYLYGLLAFQLTFMDANHYWSVDGLLSAQKKNAHVPLWNYTVLRGQIFIVYFIAGVKKLDADWVEGYSMEHLSRHWLFSPFKLVLSEELTSLLVVHWCGLLLDLSAGFLLFFDASRPIGLVFVSYFHCMNSQLFSIGMFPYVMLASSPLFCSAEWPRKLVARCPKRLQELLPAKAAPRPSASCVYKRARAKAGQKPGLRHHLGTVFTLLYLLEQLFLPYSHFLTQGYNNWTNGLYGYSWDMMVHSRSHQHVKITYRDGLTGELGYLNPGVFTQSRRWKDHADMLKQYATCLSLLLPKYNVTEPQIYFDIWVSINDRFQQRLFDPRVDIVQAVWSPFRRTPWVQPLLMDLSPWRTKLQDIKSSLDNHTEVVFIADFPGLHLENFVSEDLGNTSIQLLQGEVTVELVAEQKNQTLREGEKMQLPAGEYHKVYTVSSSPSCYMYIYVNTTEVALEQDLAYLQELKEKVENGSETGPLPPELQPLLEGEVKGGPEPTPLVQTFLRRQRKLQEIERRRNSPLHERFLRFVLRKLYVFRRSFLMTRISLRNLLFGRPSLEQLAQEVTYANLRPFEPVDESSASNTDSSDPHPSEPDSEHVHSEL",,,,,,,,8 mM,8 mM,0.001 mM,8 mM,8 mM

# Continued, in another order:
Incorporation [3],Incorporation [4],Incorporation [5],Incorporation [6],Molecule,Incorporation [1],Incorporation [2],Incorporation [7],Km [8],Km [9],Km [10],Km [11],Km [12]
7.5%,,7%,8.7%,CC(C)C[C@H]1NC(=O)[C@H](N)CSSC[C@@H](C(=O)O)NC(=O)[C@@H]2CCCN2C(=O)[C@@H](CCC(=O)O)NC(=O)[C@H](CCC(=O)O)NC1=O,98%,,78%,,,,,
63%,59%,60%,,CC(C)C[C@H]1NC(=O)[C@H](N)CSSC[C@@H](C(=O)O)NC(=O)[C@@H](C)NC(=O)[C@@H](CCC(=O)O)NC(=O)[C@H](CCC(=O)O)NC1=O,94%,83%,,,,,,
50%,56%,48%,,CC(C)C[C@H]1NC(=O)[C@H](N)CSSC[C@@H](C(=O)O)NC(=O)[C@H](C)NC(=O)[C@@H](CCC(=O)O)NC(=O)[C@H](CCC(=O)O)NC1=O,103%,85%,,,,,,
3.3%,,2.4%,2.2%,COC(=O)[C@@H]1CSSC[C@@H](NC(C)=O)C(=O)N[C@H](CC(C)C)C(=O)N[C@@H](CCC(=O)O)C(=O)N[C@H](CCC(=O)O)C(=O)N2CCC[C@H]2C(=O)N1,51%,,54%,,,,,
